From ChEMBL document CHEMBL1141655, “Structure-activity relationships of Bak derived peptides: affinity and specificity modulations by amino acid replacement” (Eur J Med Chem, 2008)

Key:
[1] = Selectivity ratio of EC50 for recombinant Bcl-2 to EC50 for recombinant Bcl-XL
[2] = biological target: Apoptosis regulator Bcl-2 (Homo sapiens, UniProt P10415); assay: Binding affinity to recombinant Bcl-2 expressed in Escherichia coli BL21 by fluorescence polarization assay
Summary of the method: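 GST-Bcl-2 lacking C-terminal 21 residues, glutathione-resin purified, dialysed into 20 mM phosphate pH 7.4, 1 mM EDTA, 50 mM NaCl. Competition FP: fluorescein N-terminal Bak BH3 probe 15 nM, protein 1 µM, peptide final 10^-9 to 10^-4 M with 0.05% pluronic acid; 30 min room temperature; ex 485/em 535 nm, mP. EC50 from sigmoidal dose-response, n = 2, triplicate.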

Bcl-2-like protein 1 = Bcl-2-like protein 1 (Homo sapiens, UniProt Q07817); assay: Binding affinity to recombinant Bcl-XL expressed in Escherichia coli BL21 by fluorescence polarization assay
Chain of Bcl-2-like protein 1 (Q07817 whole entry): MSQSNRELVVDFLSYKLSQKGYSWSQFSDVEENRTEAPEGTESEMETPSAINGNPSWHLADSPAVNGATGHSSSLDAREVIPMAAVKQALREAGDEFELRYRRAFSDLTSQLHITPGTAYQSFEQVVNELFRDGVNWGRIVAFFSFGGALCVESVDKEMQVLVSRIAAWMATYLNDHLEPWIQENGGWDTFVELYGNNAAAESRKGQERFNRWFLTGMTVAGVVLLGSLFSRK

Chain of Apoptosis regulator Bcl-2 (P10415 whole entry): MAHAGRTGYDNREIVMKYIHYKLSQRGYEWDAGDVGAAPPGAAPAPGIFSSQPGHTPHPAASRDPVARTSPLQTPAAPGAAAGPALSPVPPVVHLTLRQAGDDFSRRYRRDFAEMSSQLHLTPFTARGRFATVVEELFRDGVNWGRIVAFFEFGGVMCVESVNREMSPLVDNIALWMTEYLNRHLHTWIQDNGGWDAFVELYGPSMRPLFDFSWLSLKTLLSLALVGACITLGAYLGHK

| Compound | Ratio EC50 [1] | EC50 [2] [nM] | EC50 (Bcl-2-like protein 1) [nM] |
| --- | --- | --- | --- |
| CC[C@H](C)[C@H](NC(=O)[C@H](C)NC(=O)[C@H](CC(C)C)NC(=O)[C@H](CCC(N)=O)NC(=O)[C@H](CCCNC(=N)N)NC(=O)CNC(=O)[C@H](Cc1ccc2ccccc2c1)NC(=O)[C@H](CCC(N)=O)NC(=O)CN)C(=O)N[C@H](C(=O)NCC(=O)N[C@@H](CC(=O)O)C(=O)N[C@@H](CC(=O)O)C(=O)N[C@H](C(=O)N[C@@H](CC(N)=O)C(=O)N[C@@H](CCCNC(=N)N)C(=O)O)[C@@H](C)CC)[C@@H](C)CC | 17 | 6130 | 350 |
| CC[C@H](C)[C@H](NC(=O)[C@H](C)NC(=O)[C@H](CC(C)C)NC(=O)[C@H](CCC(N)=O)NC(=O)[C@H](CCCNC(=N)N)NC(=O)CNC(=O)[C@@H](NC(=O)[C@H](CCC(N)=O)NC(=O)CN)C(C)C)C(=O)N[C@H](C(=O)NCC(=O)N[C@@H](CC(=O)O)C(=O)N[C@@H](CC(=O)O)C(=O)N[C@@H](Cc1ccc([N+](=O)[O-])cc1)C(=O)N[C@@H](CC(N)=O)C(=O)N[C@@H](CCCNC(=N)N)C(=O)O)[C@@H](C)CC | 13 | 8020 | 594 |
| CC[C@H](C)[C@H](NC(=O)[C@H](C)NC(=O)[C@H](Cc1ccc2ccccc2c1)NC(=O)[C@H](CCC(N)=O)NC(=O)[C@H](CCCNC(=N)N)NC(=O)CNC(=O)[C@@H](NC(=O)[C@H](CCC(N)=O)NC(=O)CN)C(C)C)C(=O)N[C@H](C(=O)NCC(=O)N[C@@H](CC(=O)O)C(=O)N[C@@H](CC(=O)O)C(=O)N[C@H](C(=O)N[C@@H](CC(N)=O)C(=O)N[C@@H](CCCNC(=N)N)C(=O)O)[C@@H](C)CC)[C@@H](C)CC | 133 | 17000 | 127 |

These reach a lower EC50 [2]. Values come first.

| Ratio EC50 [1] | EC50 [2] [nM] | EC50 (Bcl-2-like protein 1) [nM] | Compound |
| --- | --- | --- | --- |
| 30 | 1140 | 38 | CC[C@H](C)[C@H](NC(=O)[C@H](C)NC(=O)[C@H](CC(C)C)NC(=O)[C@H](CCC(N)=O)NC(=O)[C@H](CCCNC(=N)N)NC(=O)CNC(=O)[C@@H](NC(=O)[C@H](CCC(N)=O)NC(=O)CN)C(C)C)C(=O)N[C@H](C(=O)NCC(=O)N[C@@H](CC(=O)O)C(=O)N[C@@H](CC(=O)O)C(=O)N[C@@H](Cc1ccc(Cl)cc1)C(=O)N[C@@H](CC(N)=O)C(=O)N[C@@H](CCCNC(=N)N)C(=O)O)[C@@H](C)CC |
| – | 757 | 71 | CCCC[C@H](NC(=O)[C@H](CCC(N)=O)NC(=O)CN)C(=O)NCC(=O)N[C@@H](CCCN=C(N)N)C(=O)N[C@@H](CCC(N)=O)C(=O)N[C@@H](CC(C)C)C(=O)N[C@@H](C)C(=O)N[C@H](C(=O)N[C@H](C(=O)NCC(=O)N[C@@H](CC(=O)O)C(=O)N[C@@H](CC(=O)O)C(=O)N[C@H](C(=O)N[C@@H](CC(N)=O)C(=O)N[C@@H](CCCN=C(N)N)C(=O)O)[C@@H](C)CC)[C@@H](C)CC)[C@@H](C)CC |
| 7 | 2800 | 375 | CC[C@H](C)[C@H](NC(=O)[C@H](C)NC(=O)[C@H](CC(C)C)NC(=O)[C@H](CCC(N)=O)NC(=O)[C@H](CCCNC(=N)N)NC(=O)CNC(=O)[C@@H](NC(=O)[C@H](CCC(N)=O)NC(=O)CN)C(C)C)C(=O)N[C@@H](Cc1c[nH]c2ccccc12)C(=O)NCC(=O)N[C@@H](CC(=O)O)C(=O)N[C@@H](CC(=O)O)C(=O)N[C@H](C(=O)N[C@@H](CC(N)=O)C(=O)N[C@@H](CCCNC(=N)N)C(=O)O)[C@@H](C)CC |
